Experimental data reported in ChEMBL document CHEMBL4145683, “Total Synthesis and Structure-Activity Relationships Study of Odilorhabdins, a New Class of Peptides Showing Potent Antibacterial Activity” (J Med Chem, 2018).
In brackets after ≈: the same amount, converted by molar mass. Activity calls are given as the source filed them. The calls are words filed in the database; no cut-off is given here. Positions of bridges follow the written chain, without caps; N, C: chain ends. Non-standard residues stand in square brackets, D forms with d. Residues, ends and D or L forms follow the SMILES beside them. *: point of attachment. X1 = CC[C@H](C)CCCCC(=O)*; Dab = NCC[C@H](N)C(=O)O

Assays:
Klebsiella pneumoniae [1] = assay: Antimicrobial activity against Klebsiella pneumoniae ATCC 13883 infected in neutropenic mouse pulmonary infection model assessed as reduction in lung bacterial load at 40 mg/kg, sc dosed 1 hr post infection and measured 8 hrs post infection relative to untreated control; assay type: functional
Outline: (§1)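 Mice were acclimatized for 5 days and made neutropenic with intraperitoneal cyclophosphamide (150 mg/kg on day 4, 100 mg/kg on day 1 pre-infection). They were infected intranasally with 2 × 10^6 CFU/mouse. At 1 h, a single SC dose was given in 10 mL/kg (6 mice/dose). […] A pretreatment group was sampled at 1 h. At 8 h, lungs were homogenized and plated on TSA for CFU. Analysis was one-way ANOVA with Dunnett's test vs vehicle.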

Klebsiella pneumoniae [2] = assay: Antimicrobial activity against Klebsiella pneumoniae ATCC 13883 infected in neutropenic mouse pulmonary infection model assessed as reduction in lung bacterial load at 80 mg/kg, sc dosed 1 hr post infection and measured 8 hrs post infection relative to untreated control; assay type: functional; outline: as §1
[3] = Inhibition of mammalian protein synthesis in rabbit reticulocyte lysate system incubated for 1 hr by mammalian cell-free transcription-translation assay; design: species or system Oryctolagus cuniculus
Klebsiella pneumoniae [4] = assay: Antimicrobial activity against Klebsiella pneumoniae ATCC BAA-2472 by broth microdilution method; assay type: functional
Outline: (§2)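 Broth microdilution MIC per CLSI M07-A10, with inoculum prepared by direct colony suspension. Reference strains were from ATCC and NCTC.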

Klebsiella pneumoniae [5] = assay: Antimicrobial activity against Klebsiella pneumoniae ATCC 43816 by broth microdilution method; assay type: functional; outline: as §2
Escherichia coli [6] = assay: Antimicrobial activity against Escherichia coli ATCC BAA-2469 by broth microdilution method; assay type: functional; outline: as §2
Enterobacter cloacae = assay: Antimicrobial activity against Enterobacter cloacae ATCC BAA-2468 by broth microdilution method; assay type: functional
Escherichia coli [7] = assay: microbe, parasite or virus in culture; details: ATCC 25922
Klebsiella pneumoniae [8] = assay: Antimicrobial activity against Klebsiella pneumoniae NCTC 13438 by broth microdilution method; assay type: functional; outline: as §2
Klebsiella pneumoniae [9] = assay: Antimicrobial activity against Klebsiella pneumoniae ATCC BAA-2473 by broth microdilution method; assay type: functional; outline: as §2
Escherichia coli [10] = assay: Antimicrobial activity against Escherichia coli ATCC BAA-2452 by broth microdilution method; assay type: functional; outline: as §2
Klebsiella pneumoniae [11] = assay: Antimicrobial activity against Klebsiella pneumoniae NCTC 13442 by broth microdilution method; assay type: functional
Outline: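 CLSI broth microdilution with direct colony suspension inoculum, per CLSI M07-A10. Reference strain taken from the NCTC collection.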

Klebsiella pneumoniae [12] = assay: Antimicrobial activity against Klebsiella pneumoniae ATCC BAA-1904 by broth microdilution method; assay type: functional; outline: as §2
Klebsiella pneumoniae [13] = assay: Antimicrobial activity against Klebsiella pneumoniae ATCC BAA-2146 by broth microdilution method; assay type: functional; outline: as §2
Escherichia coli [14] = assay: Antimicrobial activity against Escherichia coli ATCC BAA-2340 by broth microdilution method; assay type: functional; outline: as §2
Klebsiella pneumoniae [15] = assay: Antimicrobial activity against Klebsiella pneumoniae ATCC 13883 by broth microdilution method; assay type: functional; outline: as §2
Escherichia coli [16] = assay: Inhibition of bacterial protein synthesis in cell-free Escherichia coli incubated for 1 hr and measured for every 20 mins by bacterial cell-free transcription-translation assay; assay type: functional; details: Escherichia coli
Outline: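 E. coli cell-free coupled transcription-translation used a GFP gene in pEXP5-CT as template, started with 1 μg plasmid in 50 μL reactions. Feed buffer was added at 30 min, with incubation at 30 °C. Fluorescence (ex 475/em 520 nm) was read every 20 min. IC50 was taken at 1 h after feed addition from a four-parameter log(inhibitor)–response fit. Duplicates.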

[17] = test system: mammalian protein synthesis; assay: Selectivity index, ratio of IC50 for inhibition of mammalian protein synthesis in rabbit reticulocyte lysate system incubated for 1 hr by mammalian cell-free transcription-translation assay to IC50 for Inhibition of bacterial protein synthesis in cell-free Escherichia coli; assay type: toxicity
Klebsiella pneumoniae [18] = assay: Antimicrobial activity against Klebsiella pneumoniae NCTC 13443 by broth microdilution method; assay type: functional; outline: as §2
Klebsiella pneumoniae [19] = assay: Antimicrobial activity against Klebsiella pneumoniae ATCC BAA-1905 by broth microdilution method; assay type: functional; outline: as §2
Klebsiella pneumoniae [20] = assay: Antimicrobial activity against Klebsiella pneumoniae NCTC 13439 by broth microdilution method; assay type: functional; outline: as §2
Klebsiella pneumoniae [21] = assay: Antimicrobial activity against Klebsiella pneumoniae ATCC 13883 infected in neutropenic mouse pulmonary infection model assessed as reduction in lung bacterial load at 30 mg/kg, iv dosed 1 hr post infection and measured 8 hrs post infection relative to untreated control; assay type: functional, organism-based
Outline: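 Neutropenia induced by intraperitoneal cyclophosphamide (150 mg/kg day 4, 100 mg/kg day 1 before infection); intranasal infection at 2 × 10^6 CFU/mouse. Single iv dose at 10 mL/kg given 1 h post-infection. An untreated group was sacrificed at 1 h for baseline burden. At 8 h, lungs were homogenized, serially diluted and plated on TSA for CFU. Comparison versus vehicle by one-way ANOVA with Dunnett's test.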

[22] = Klebsiella pneumoniae, ATCC 43816, read-out: MIC

| SMILES | IC50 [3] [µM] | MIC (Klebsiella pneumoniae [4]) [µg/mL] | MIC (Klebsiella pneumoniae [5]; [22]) [µg/mL] | MIC (Escherichia coli [6]) [µg/mL] | MIC (Enterobacter cloacae) [µg/mL] | MIC (Escherichia coli [7]) [µg/mL] | MIC (Klebsiella pneumoniae [8]) [µg/mL] | MIC (Klebsiella pneumoniae [9]) [µg/mL] | MIC (Escherichia coli [10]) [µg/mL] | MIC (Klebsiella pneumoniae [11]) [µg/mL] | MIC (Klebsiella pneumoniae [12]) [µg/mL] | MIC (Klebsiella pneumoniae [13]) [µg/mL] | MIC (Escherichia coli [14]) [µg/mL] | MIC (Klebsiella pneumoniae [15]) [µg/mL] | IC50 (Escherichia coli [16]) [µM] | selectivity ratio at 1 h [17] | MIC (Klebsiella pneumoniae [18]) [µg/mL] | MIC (Klebsiella pneumoniae [19]) [µg/mL] | MIC (Klebsiella pneumoniae [20]) [µg/mL] | further results |
| --- | --- | --- | --- | --- | --- | --- | --- | --- | --- | --- | --- | --- | --- | --- | --- | --- | --- | --- | --- | --- |
| C[C@H](NC(=O)[C@@H](NC(=O)[C@@H](N)CCCCN)[C@@H](O)CN)C(=O)NCC(=O)N[C@H](CCCN)C(=O)N1CCC[C@H]1C(=O)N[C@@H](Cc1cnc[nH]1)C(=O)N[C@@H](CCCCN)C(=O)N/C(=C\CCNC(=N)N)C(=O)O.Cl | – | – | – | – | – | – | – | – | – | – | – | – | – | – | – | – | – | – | – | Activity (Klebsiella pneumoniae [1]): 2 log10CFU/ml; Activity (Klebsiella pneumoniae [2]): 3 log10CFU/ml |
| C[C@H](NC(=O)[C@@H](NC(=O)[C@@H](N)CCCCN)[C@@H](O)CN)C(=O)NCC(=O)N[C@H](CCCN)C(=O)N1CCC[C@H]1C(=O)N[C@@H](Cc1cnc[nH]1)C(=O)N[C@@H](CCCCN)C(=O)N/C(=C\CCNC(=N)N)C(=O)O | 168 | 4 (≈ 3.92 µM) | 4 (≈ 3.92 µM) | 16 (≈ 15.7 µM) | 4 (≈ 3.92 µM) | 16 (≈ 15.7 µM) | 8 (≈ 7.83 µM) | 4 (≈ 3.92 µM) | 16 (≈ 15.7 µM) | 4 (≈ 3.92 µM) | 4 (≈ 3.92 µM) | 4 (≈ 3.92 µM) | 16 (≈ 15.7 µM) | 4 (≈ 3.92 µM) | 0.55 | 300 | 4 (≈ 3.92 µM) | 8 (≈ 7.83 µM) | 4 (≈ 3.92 µM) | – |
| CC[C@H](C)CCCCC(=O)N[C@@H](CCN)C(=O)N[C@H](C(=O)N[C@@H](CCN)C(=O)N[C@H]1CCNC(=O)[C@H]([C@@H](C)O)NC(=O)[C@H](CCN)NC(=O)[C@H](CCN)NC(=O)[C@H](CC(C)C)NC(=O)[C@@H](Cc2ccccc2)NC(=O)[C@H](CCN)NC1=O)[C@@H](C)O (X1-[Dab]T[Dab][Dab][Dab][dF]L[Dab][Dab]T; lactam 4-C) | – | 0.5 (≈ 0.415 µM) | 0.5 (≈ 0.415 µM) | 0.5 (≈ 0.415 µM) | 0.5 (≈ 0.415 µM) | 0.5 (≈ 0.415 µM) | 0.5 (≈ 0.415 µM) | 0.5 (≈ 0.415 µM) | 0.5 (≈ 0.415 µM) | 0.5 (≈ 0.415 µM) | 0.5 (≈ 0.415 µM) | 1 (≈ 0.831 µM) | 0.5 (≈ 0.415 µM) | 1 (≈ 0.831 µM) | – | – | 0.5 (≈ 0.415 µM) | 0.5 (≈ 0.415 µM) | 0.5 (≈ 0.415 µM) | – |
| N=C(N)NCC/C=C(\NC(=O)[C@H](CCCCN)NC(=O)[C@H](Cc1cnc[nH]1)NC(=O)[C@@H]1CCCN1C(=O)[C@@H](CCCN)NC(=O)CNC(=O)[C@@H](NC(=O)[C@@H](NC(=O)[C@@H](N)CCCCN)[C@@H](O)CN)[C@@H](O)CN)C(=O)N[C@@H](CCCCN)C(=O)NCCCCN | 10.3 | 4 (≈ 3.16 µM) | 4 (≈ 3.16 µM) | 4 (≈ 3.16 µM) | 4 (≈ 3.16 µM) | 8 (≈ 6.33 µM) | 4 (≈ 3.16 µM) | 4 (≈ 3.16 µM) | 8 (≈ 6.33 µM) | 8 (≈ 6.33 µM) | 2 (≈ 1.58 µM) | 2 (≈ 1.58 µM) | 8 (≈ 6.33 µM) | 4 (≈ 3.16 µM) | 0.63 | 16 | 4 (≈ 3.16 µM) | 4 (≈ 3.16 µM) | 2 (≈ 1.58 µM) | MIC (Klebsiella pneumoniae [5]): 4 µg/mL (≈ 3.16 µM) |
| O=C(O)c1cn(C2CC2)c2cc(N3CCNCC3)c(F)cc2c1=O [CIPROFLOXACIN] | – | > 64 | ≤ 0.125 | > 64 | – | < 0.25 | > 64 | > 64 | < 0.125 | 8 (≈ 24.1 µM) | 0.5 (≈ 1.51 µM) | > 64 | > 64 | 0.5 (≈ 1.51 µM) | – | – | > 64 | > 64 | 32 (≈ 96.6 µM) | Activity (Klebsiella pneumoniae [21]): Active |
